The record followed here is PMC9090800 (RSC Advances, 2018).

Values after ≈ are worked out from the molar mass of the structure shown.

A word on the IC50: it is the concentration needed to halve the response being measured.

In the first data set the test system is human embryonic kidney (HEK-293) cells. In words: Cytotoxicity by MTT assay. The format is cell-based. The settings on record: HEK-293, 100 μg mL^−1, 24 h. In a few lines: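 HEK-293 cells grown as monolayers in DMEM with 10% FBS, penicillin and streptomycin, 37 °C, 5% CO2, at most 30 passages. Seeded at about 8 × 10^3 cells per well, 24 h before dosing. Test compound (DMSO stock diluted in PBS) given at 10–200 μg mL−1 for 24 h at 37 °C. Serum-free medium, then MTT (5 mg mL−1 in PBS), 4 h. Formazan dissolved in DMSO, A570 read. Triplicate; viability relative to untreated cells.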
On the technique in general: Tetrazolium assays rely on reduction of a dye to a coloured formazan, in cell work by metabolically active cells.
For `Cc1ccc(-n2cc(Cn3c(C(=O)O)nc4ccccc4c3=O)nn2)cc1` [Compound 6n, 4-Oxo-3-((1-p-tolyl-1H-1,2,3-triazol-4-yl)methyl)-3,4-dihydroquinazoline-2-carboxylic acid], the “cell viability (MTT)” value is given as “no significant decrease in cell viability”.
Same read-out and setting: then `COc1ccccc1-n1cc(Cn2c(C(=O)O)nc3ccccc3c2=O)nn1` [Compound 6e, 3-((1-(2-Methoxyphenyl)-1H-1,2,3-triazol-4-yl)methyl)-4-oxo-3,4-dihydroquinazoline-2-carboxylic acid], with “no significant decrease in cell viability”.

Another data set has as its system C. albicans (ATCC 90028). In words: In vitro anticandidal activity, broth dilution. The format is cell-based. Conditions: Candida albicans, ATCC90028, 24 h, read-out: IC50 ± S.D, C. albicans. In a few lines: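 Broth dilution followed the NCCLS protocol. Test compound in DMSO was diluted in PBS, then tested at 1000 to 7.8 μg mL−1 in SD broth with about 2.5 × 10^3 cells per mL in 96-well plates. Plates were shaken 24 h at 30 °C, 150 rpm, and read at OD580. IC50 was the concentration halving absorbance versus untreated cells, taken from a log10 concentration versus % inhibition plot. Triplicates were run on separate occasions, with fluconazole as positive control.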
For orientation: Broth dilution looks for growth in wells or tubes with falling amounts of substance.
Turning to `CCOC(=O)c1nc2ccccc2c(=O)n1Cc1cn(-c2ccc(F)cc2)nn1` [Compound 5m, Ethyl 3-((1-(4-fluorophenyl)-1H-1,2,3-triazol-4-yl)methyl)-4-oxo-3,4-dihydroquinazoline-2-carboxylate], the IC50 came out at 209 ± 6.5 µg/mL (≈ 532 µM).
Same read-out and setting: as for `CCOC(=O)c1nc2ccccc2c(=O)n1Cc1cn(-c2ccccc2C)nn1` [Compound 5d, Ethyl 4-oxo-3-((1-o-tolyl-1H-1,2,3-triazol-4-yl)methyl)-3,4-dihydroquinazoline-2-carboxylate], the figure is 297 ± 5.9 µg/mL (≈ 763 µM).
As to `O=C(O)c1nc2ccccc2c(=O)n1Cc1cn(-c2ccc(Cl)cc2)nn1` [Compound 6l, 3-((1-(4-Chlorophenyl)-1H-1,2,3-triazol-4-yl)methyl)-4-oxo-3,4-dihydroquinazoline-2-carboxylic acid], the IC50 was 221 ± 11.2 µg/mL (≈ 579 µM).
For the molecule `COc1ccc(-n2cc(Cn3c(C(=O)O)nc4ccccc4c3=O)nn2)cc1` [Compound 6o, 3-((1-(4-Methoxyphenyl)-1H-1,2,3-triazol-4-yl)methyl)-4-oxo-3,4-dihydroquinazoline-2-carboxylic acid], the IC50 came out at 125 ± 5.9 µg/mL (≈ 331 µM).
The same measure, in the same setting: as for `O=C(O)c1nc2ccccc2c(=O)n1Cc1cn(-c2cccc(Cl)c2)nn1` [Compound 6g, 3-((1-(3-Chlorophenyl)-1H-1,2,3-triazol-4-yl)methyl)-4-oxo-3,4-dihydroquinazoline-2-carboxylic acid], the figure is 100 ± 4 µg/mL (≈ 263 µM).
On the same count and under the same terms, as for `CCOC(=O)c1nc2ccccc2c(=O)n1Cc1cn(-c2ccccc2[N+](=O)[O-])nn1` [Compound 5f, Ethyl 3-((1-(2-nitrophenyl)-1H-1,2,3-triazol-4-yl)methyl)-4-oxo-3,4-dihydroquinazoline-2-carboxylate], the figure is 269 ± 5.5 µg/mL (≈ 641 µM); as for `CCOC(=O)c1nc2ccccc2c(=O)n1Cc1cn(-c2ccc(C(=O)O)cc2)nn1` [Compound 5q, 4-(4-((2-(ethoxycarbonyl)-4-oxoquinazolin-3(4H)-yl)methyl)-1H-1,2,3-triazol-1-yl)benzoic acid], 342 ± 5.7 µg/mL (≈ 816 µM); as for `CCOC(=O)c1nc2ccccc2c(=O)n1Cc1cn(-c2ccc([N+](=O)[O-])cc2)nn1` [Compound 5p, Ethyl 3-((1-(4-nitrophenyl)-1H-1,2,3-triazol-4-yl)methyl)-4-oxo-3,4-dihydroquinazoline-2-carboxylate], 151 ± 15.7 µg/mL (≈ 360 µM).
Same read-out and setting: then `Cc1cccc(-n2cc(Cn3c(C(=O)O)nc4ccccc4c3=O)nn2)c1` [Compound 6i, 4-Oxo-3-((1-m-tolyl-1H-1,2,3-triazol-4-yl)methyl)-3,4-dihydroquinazoline-2-carboxylic acid], with 133 ± 4.2 µg/mL (≈ 369 µM).
`O=C(O)c1nc2ccccc2c(=O)n1Cc1cn(-c2ccc([N+](=O)[O-])cc2)nn1` [Compound 6p, 3-((1-(4-Nitrophenyl)-1H-1,2,3-triazol-4-yl)methyl)-4-oxo-3,4-dihydroquinazoline-2-carboxylic acid]: the IC50 amounted to 789 ± 16.4 µg/mL (≈ 2010 µM).
The same measure, in the same setting: as for `Cc1ccccc1-n1cc(Cn2c(C(=O)O)nc3ccccc3c2=O)nn1` [Compound 6d, 4-Oxo-3-((1-o-tolyl-1H-1,2,3-triazol-4-yl)methyl)-3,4-dihydroquinazoline-2-carboxylic acid], the figure is 131 ± 4.3 µg/mL (≈ 363 µM).
Still for that read-out and setting: as for `CCOC(=O)c1nc2ccccc2c(=O)n1Cc1cn(-c2cccc(F)c2)nn1` [Compound 5h, Ethyl 3-((1-(3-fluorophenyl)-1H-1,2,3-triazol-4-yl)methyl)-4-oxo-3,4-dihydroquinazoline-2-carboxylate], the figure is 510 ± 6.4 µg/mL (≈ 1300 µM).
Still for that read-out and setting: then `O=C(O)c1nc2ccccc2c(=O)n1Cc1cn(-c2ccccc2[N+](=O)[O-])nn1` [Compound 6f, 3-((1-(2-Nitrophenyl)-1H-1,2,3-triazol-4-yl)methyl)-4-oxo-3,4-dihydroquinazoline-2-carboxylic acid], with 701 ± 23.6 µg/mL (≈ 1790 µM); and `COc1cccc(-n2cc(Cn3c(C(=O)O)nc4ccccc4c3=O)nn2)c1` [Compound 6j, 3-((1-(3-Methoxyphenyl)-1H-1,2,3-triazol-4-yl)methyl)-4-oxo-3,4-dihydroquinazoline-2-carboxylic acid], with 214 ± 11 µg/mL (≈ 568 µM); and `O=C(O)c1ccc(-n2cc(Cn3c(C(=O)O)nc4ccccc4c3=O)nn2)cc1` [Compound 6q, 3-((1-(4-Carboxyphenyl)-1H-1,2,3-triazol-4-yl)methyl)-4-oxo-3,4-dihydroquinazoline-2-carboxylic acid], with 916 ± 15.5 µg/mL (≈ 2340 µM).
Take `CCOC(=O)c1nc2ccccc2c(=O)n1Cc1cn(-c2ccccc2Cl)nn1` [Compound 5b, Ethyl 3-((1-(2-chlorophenyl)-1H-1,2,3-triazol-4-yl)methyl)-4-oxo-3,4-dihydroquinazoline-2-carboxylate]: the 50% inhibitory concentration (IC50) came to 124 ± 18.4 µg/mL (≈ 304 µM).
For `O=C(O)c1nc2ccccc2c(=O)n1Cc1cn(-c2ccc(F)cc2)nn1` [Compound 6m, 3-((1-(4-Fluorophenyl)-1H-1,2,3-triazol-4-yl)methyl)-4-oxo-3,4-dihydroquinazoline-2-carboxylic acid], the IC50 is 172 ± 5.3 µg/mL (≈ 471 µM).
Take `Cc1ccc(-n2cc(Cn3c(C(=O)O)nc4ccccc4c3=O)nn2)cc1` [Compound 6n, 4-Oxo-3-((1-p-tolyl-1H-1,2,3-triazol-4-yl)methyl)-3,4-dihydroquinazoline-2-carboxylic acid]: the IC50 was determined as 87 ± 4 µg/mL (≈ 241 µM).
Still for that read-out and setting: then `CCOC(=O)c1nc2ccccc2c(=O)n1Cc1cn(-c2ccc(Cl)cc2)nn1` [Compound 5l, Ethyl 3-((1-(4-chlorophenyl)-1H-1,2,3-triazol-4-yl)methyl)-4-oxo-3,4-dihydroquinazoline-2-carboxylate], with 216 ± 3.5 µg/mL (≈ 526 µM); and `O=C(O)c1nc2ccccc2c(=O)n1Cc1cn(-c2ccccc2Cl)nn1` [Compound 6b, 3-((1-(2-Chlorophenyl)-1H-1,2,3-triazol-4-yl)methyl)-4-oxo-3,4-dihydroquinazoline-2-carboxylic acid], with 169 ± 3.4 µg/mL (≈ 442 µM).
Same read-out and setting: then `CCOC(=O)c1nc2ccccc2c(=O)n1Cc1cn(-c2ccccc2)nn1` [Compound 5a, Ethyl 4-oxo-3-((1-phenyl-1H-1,2,3-triazol-4-yl)methyl)-3,4-dihydroquinazoline-2-carboxylate], with 228 ± 3.8 µg/mL (≈ 607 µM); and `O=C(O)c1nc2ccccc2c(=O)n1Cc1cn(-c2cccc(F)c2)nn1` [Compound 6h, 3-((1-(3-Fluorophenyl)-1H-1,2,3-triazol-4-yl)methyl)-4-oxo-3,4-dihydroquinazoline-2-carboxylic acid], with 135 ± 2.4 µg/mL (≈ 369 µM); and `COc1ccccc1-n1cc(Cn2c(C(=O)O)nc3ccccc3c2=O)nn1` [Compound 6e, 3-((1-(2-Methoxyphenyl)-1H-1,2,3-triazol-4-yl)methyl)-4-oxo-3,4-dihydroquinazoline-2-carboxylic acid], with 48.2 ± 3.2 µg/mL (≈ 128 µM).
Still for that read-out and setting: as for `CCOC(=O)c1nc2ccccc2c(=O)n1Cc1cn(-c2cccc(OC)c2)nn1` [Compound 5j, Ethyl 3-((1-(3-methoxyphenyl)-1H-1,2,3-triazol-4-yl)methyl)-4-oxo-3,4-dihydroquinazoline-2-carboxylate], the figure is 340 ± 7.4 µg/mL (≈ 840 µM); as for `CCOC(=O)c1nc2ccccc2c(=O)n1Cc1cn(-c2ccc(OC)cc2)nn1` [Compound 5o, Ethyl 3-((1-(4-methoxyphenyl)-1H-1,2,3-triazol-4-yl)methyl)-4-oxo-3,4-dihydroquinazoline-2-carboxylate], 394.3 ± 1.7 µg/mL (≈ 973 µM); as for `CCOC(=O)c1nc2ccccc2c(=O)n1Cc1cn(-c2cccc([N+](=O)[O-])c2)nn1` [Compound 5k, Ethyl 3-((1-(3-nitrophenyl)-1H-1,2,3-triazol-4-yl)methyl)-4-oxo-3,4-dihydroquinazoline-2-carboxylate], 143 ± 2.5 µg/mL (≈ 339 µM).
Consider `OC(Cn1cncn1)(Cn1cncn1)c1ccc(F)cc1F` [FLC, fluconazole, reference compound], for which the IC50 was 15.6 ± 2.2 µg/mL (≈ 50.9 µM).
Still for that read-out and setting: then `O=C(O)c1nc2ccccc2c(=O)n1Cc1cn(-c2ccccc2)nn1` [Compound 6a, 4-Oxo-3-((1-phenyl-1H-1,2,3-triazol-4-yl)methyl)-3,4-dihydroquinazoline-2-carboxylic acid], with 119 ± 7.6 µg/mL (≈ 342 µM); and `CCOC(=O)c1nc2ccccc2c(=O)n1Cc1cn(-c2ccccc2F)nn1` [Compound 5c, Ethyl 3-((1-(2-fluorophenyl)-1H-1,2,3-triazol-4-yl)methyl)-4-oxo-3,4-dihydroquinazoline-2-carboxylate], with 110 ± 4.8 µg/mL (≈ 279 µM).
The same measure, in the same setting: as for `CCOC(=O)c1nc2ccccc2c(=O)n1Cc1cn(-c2cccc(C)c2)nn1` [Compound 5i, Ethyl 4-oxo-3-((1-m-tolyl-1H-1,2,3-triazol-4-yl)methyl)-3,4-dihydroquinazoline-2-carboxylate], the figure is 353 ± 11.1 µg/mL (≈ 905 µM).
The same measure, in the same setting: as for `O=C(O)c1nc2ccccc2c(=O)n1Cc1cn(-c2cccc([N+](=O)[O-])c2)nn1` [Compound 6k, 3-((1-(3-Nitrophenyl)-1H-1,2,3-triazol-4-yl)methyl)-4-oxo-3,4-dihydroquinazoline-2-carboxylic acid], the figure is 701 ± 23.6 µg/mL (≈ 1790 µM).

Tested on in a further data set: not listed separately
In words: Hemolytic assay. The data set is classed as cell-based. The settings on record: human, human red blood cells (erythrocyte suspension in PBS). In outline: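 Fresh human blood was collected in EDTA and spun 10 min at 2000 rpm. Erythrocytes were washed three times in PBS and made to a 10% (v/v) suspension, then diluted 1:10. Equal volumes of cells and test compound dilution series in PBS were incubated in triplicate for 1 h at 37 °C and re-centrifuged. Supernatant A450 was expressed relative to buffer (0%) and 1% Triton X-100 (100% lysis). Fluconazole was the reference.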
Regarding `Cc1ccc(-n2cc(Cn3c(C(=O)O)nc4ccccc4c3=O)nn2)cc1` [Compound 6n, 4-Oxo-3-((1-p-tolyl-1H-1,2,3-triazol-4-yl)methyl)-3,4-dihydroquinazoline-2-carboxylic acid], the hemolysis at 1 h, 1000 μg mL^−1 was under 20%.
As to `COc1ccccc1-n1cc(Cn2c(C(=O)O)nc3ccccc3c2=O)nn1` [Compound 6e, 3-((1-(2-Methoxyphenyl)-1H-1,2,3-triazol-4-yl)methyl)-4-oxo-3,4-dihydroquinazoline-2-carboxylic acid], the hemolysis at 1 h, 1000 μg mL^−1 is under 20%.
On the same count and under the same terms, then `OC(Cn1cncn1)(Cn1cncn1)c1ccc(F)cc1F` [FLC, fluconazole, reference compound], with 78.1%.
